# Experimental data from different studies.
# Each line is one published result; the experiments were not run side by side.
# HLA class I histocompatibility antigen, B alpha chain: HLA class I histocompatibility antigen, B alpha chain (Homo sapiens, UniProt P01889)
# blaNDM-1: Metallo-beta-lactamase type 2 (blaNDM-1, Klebsiella pneumoniae, UniProt C7C422)
# HTR2C: 5-hydroxytryptamine receptor 2C (HTR2C, Homo sapiens, UniProt P28335)
SMILES,target,test,conditions,IC50
CC(C)C[C@H](NC(=O)[C@H](Cc1ccccc1)NC(=O)c1cnccn1)B(O)O,"Complement C1r subcomponent (Homo sapiens, UniProt P00736)","enzyme activity, inhibitor",,> 33 µM
CC(C)[C@H](NC(=O)[C@@H](NC(=O)[C@H](CCC(=O)O)NC(=O)[C@@H](NC(=O)[C@H](Cc1ccccc1)NC(=O)[C@H](C)NC(=O)[C@H](CO)NC(=O)[C@@H](NC(=O)[C@@H](N)CO)[C@@H](C)O)C(C)C)[C@@H](C)O)C(=O)O,"HLA class I histocompatibility antigen, B alpha chain","ligand displacement, radioligand",,8.86 µM
COc1nn([C@@H](C)c2ccc(CC(C)C)cc2)c(=O)o1,"Fatty-acid amide hydrolase 1 (FAAH, Homo sapiens, UniProt O00519)","enzyme activity, inhibitor",cell membranes,0.011 µM
O=C(O)C1CSC(C(=O)O)N1 (stereo not shown),blaNDM-1,"enzyme activity, inhibitor, fluorescence",,55 µM
CCCCCNC(=N)N/N=C/c1c[nH]c2ccc(OC)cc12,HTR2C,"ligand displacement, radioligand",,0.197 µM
CN(Cc1ccccc1)C(=O)Oc1nsnc1N1CCCCC1,"Monoglyceride lipase (MGLL, Homo sapiens, UniProt Q99685)","enzyme activity, inhibitor",,5.6 µM
CSCC[C@H](NC(=O)[C@H](CCC(N)=O)NC(=O)[C@H](C)NC(=O)[C@H](CO)NC(=O)[C@@H](N)CO)C(=O)N[C@@H](CC(N)=O)C(=O)N[C@@H](CC(C)C)C(=O)N[C@@H](CC(N)=O)C(=O)N[C@H](C(=O)N[C@@H](Cc1ccccc1)C(=O)N[C@@H](CC(C)C)C(=O)N[C@@H](CC(N)=O)C(=O)O)[C@@H](C)O,"1-deoxy-D-xylulose-5-phosphate synthase (dxs, Deinococcus radiodurans, UniProt Q9RUB5)","enzyme activity, inhibitor, absorbance",pH 7.6,> 1000 µM
CC(C)[C@H](NC(=O)[C@@H](NC(=O)[C@H](CCCNC(=N)N)NC(=O)[C@H](C)NC(=O)[C@H](C)NC(=O)[C@H](CCC(=O)O)NC(=O)[C@H](CO)NC(=O)[C@H](C)NC(=O)[C@@H](N)Cc1ccccc1)C(C)C)C(=O)O,"HLA class I histocompatibility antigen, B alpha chain","ligand displacement, radioligand",,8.55 µM
O=C(Cc1ccccc1)N[C@H](C(=O)O)[C@@H]1N=C(C(=O)O)C(CSC(C(=O)O)c2ccccc2)CS1 (stereo partly shown),blaNDM-1,"enzyme activity, inhibitor, absorbance",,> 100 µM
CSCC[C@H](NC(=O)[C@H](Cc1c[nH]c2ccccc12)NC(=O)CNC(=O)[C@H](Cc1ccc(O)cc1)NC(=O)[C@H](C)NC(=O)[C@@H](CCC(=O)O)NC(=O)CN1CCN(CC(=O)O)CCN(CC(=O)O)CCN(CC(=O)O)CC1)C(=O)N[C@@H](CC(=O)O)C(=O)N(C)[C@@H](Cc1ccccc1)C(N)=O,"Gastrin/cholecystokinin type B receptor (CCKBR, Homo sapiens, UniProt P32239)","ligand displacement, radioligand",,0.0404 µM
COc1ncccc1-c1cnn2ccc(N3CCN(C(=O)OC(C)C)CC3)nc12,"BMP-2-inducible protein kinase (BMP2K, Homo sapiens, UniProt Q9NSY1)","enzyme activity, inhibitor",,0.014 µM
C[C@H](N)Cn1ncc2ccc3c(c21)CCCO3,"D(3) dopamine receptor (Drd3, Rattus norvegicus, UniProt P19020)","ligand displacement, radioligand",,7.2 µM
c1ccc(CN(CCN(Cc2ccccn2)Cc2ccccn2)Cc2ccccn2)nc1,blaNDM-1,"enzyme activity, inhibitor, fluorescence",,0.644 µM
CN1CCN(CC/C=C2/c3ccccc3Sc3ccc(S(=O)(=O)N(C)C)cc32)CC1,HTR2C,"ligand displacement, radioligand",,2.8 µM
CCN(CC)C(=O)N[C@@H]1C[C@@H]2c3cccc4[nH]cc(c34)C[C@H]2N(C)C1,blaNDM-1,"enzyme activity, inhibitor",,> 30 µM
Ic1ccccc1CN[C@@H]1C2CCN(CC2)[C@@H]1C(c1ccccc1)c1ccccc1 (racemic),"Substance-P receptor (TACR1, Homo sapiens, UniProt P25103)","ligand displacement, radioligand",,0.00725 µM
CC(C)[C@H](NC(=O)[C@@H](NC(=O)[C@@H](NC(=O)[C@@H](NC(=O)[C@@H](NC(=O)[C@H](Cc1ccccc1)NC(=O)[C@H](CCC(=O)O)NC(=O)[C@@H](N)CC(=O)O)C(C)C)C(C)C)C(C)C)[C@@H](C)O)C(=O)O,"HLA class I histocompatibility antigen, B alpha chain","ligand displacement, radioligand",,52.8 µM
C[C@H](N)[C@H](O)c1cccc(O)c1,"5-hydroxytryptamine receptor 2B (HTR2B, Homo sapiens, UniProt P41595)","ligand displacement, radioligand",,7.38 µM
O=C(O)c1cccc(C(=O)O)n1,blaNDM-1,"enzyme activity, inhibitor, fluorescence",,4.26 µM
CC[C@H](C)[C@H](NC(=O)[C@@H](NC(=O)[C@@H](NC(=O)[C@H](CC(N)=O)NC(=O)[C@@H](NC(=O)[C@H](CO)NC(=O)[C@H](CC(N)=O)NC(=O)[C@H](CC(C)C)NC(=O)[C@@H](N)Cc1ccc(O)cc1)[C@@H](C)O)C(C)C)[C@@H](C)O)C(=O)O,"HLA class I histocompatibility antigen, B alpha chain","ligand displacement, radioligand",,7.93 µM
CC(=O)c1cc(O)c2ccccc2c1O,"mRNA cap guanine-N(7) methyltransferase (RNMT, Homo sapiens, UniProt O43148)","enzyme activity, inhibitor",,63.3 µM
COc1cc(CC(C)N)c(OC)cc1I (racemic),HTR2C,"ligand displacement, radioligand",,0.00046 µM
